Reference: the EternaBench riboswitch data

Key:
[1] = tested on: MS2 coat protein; assay: apparent Kd, MS2 coat protein; higher = weaker binding; RNA-MaP array; tryptophan 2.4 mM where present
How it was run: (§1)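 Each design was made on Illumina sequencing-chip clusters by stalled E. coli RNA polymerase and titrated with SNAP-549-labelled MS2 coat protein from 0.7 or 1.5 nM, doubling to 3 µM, in the absence and then the presence of constant ligand. The buffer was 100 mM Tris-HCl pH 7.5, 80 mM KCl, 4 mM MgCl2, BSA, DTT, yeast tRNA and Tween-20. The apparent Kd is the median of filtered per-cluster fits of binding curves, with green signal normalised to red-channel RNA signal and control-cluster median Fmax.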

[2] = tested on: MS2 coat protein; assay: apparent Kd, MS2 coat protein; higher = weaker binding; RNA-MaP array; theophylline 2 mM where present
How it was run: as §1

[3] = designed as: ON switch for tryptophan, no ligand
[4] = ligand present: tryptophan, designed as: ON switch for tryptophan
[5] = designed as: OFF switch for tryptophan, no ligand
[6] = ligand present: tryptophan, designed as: OFF switch for tryptophan
[7] = designed as: ON switch for theophylline, no ligand
[8] = ligand present: theophylline, designed as: ON switch for theophylline
[9] = designed as: OFF switch for theophylline, no ligand
[10] = ligand present: theophylline, designed as: OFF switch for theophylline

Row | Sequence | apparent Kd [1, 3] [nM] | apparent Kd [1, 4] [nM] | apparent Kd [1, 5] [nM] | apparent Kd [1, 6] [nM] | further results
1 | GAUAUAUAGGCGGCCGCCACUGAUUUUCAUAUAUAUAUAACAUGAGGAUCACCCAUGUAGAUAUACAGGACCGGGCCUAUAUAUU | 14.5 | 13.4 |  |  | 
2 | AUGUACAUGACGGCCGCCACUACACUGAAAGUGGUCCAGAACAUGAGGAUCACCCAUGUAUCAAGUAGGACCGGGUCAUGUACAU |  |  | 361 | 380 | 
3 | AAUGUAUUCCACAUGAGGAUCACCCAUGUGCGAGGACCGGUACGGCCGCCACUCGGUGUUGGGAUCUGUUCUGAAUACAUUAAUG |  |  | 29 | 114 | 
4 | CAAAAUAUAACGGCCGCCACUUACUCAUGAGGUAACAACAUGAGGAUCACCCAUGUUUGAGGAUCAAGGACCGGGUUAUAUUUUG | 30.7 | 17 |  |  | 
5 | GCAUCCUAGUCGGCCGCCACUACAACAUGAGGAUCACCCAUGUGUGGGAGAUCCGUCCUACGAAGUAGGACCGGGACUAGGAUGC | 272 | 444 |  |  | 
6 | AAUGUAUGGCACAUGAGGAUCACCCAUGUGCGAGGACCGGUACGGCCGCCACUCGGUCCUGGGAACUUAUUACUAUACAUUAAUG |  |  | 11.9 | 23.3 | 
7 | CUACAUUUGUAGAAACCGGUCAACAAUAAUCGAGGACCGGUACGGCCGCCACUCGAUGUGAAAUCACAUGAGGAUCACCCAUGUA | 18 | 18.1 |  |  | 
8 | UCUGCCGCGGCUCCGAUCCUCCUGUAGUUCCGAGGACCGGUACGGCCGCCACUCGUAGCACAUGAGGAUCACCCAUGUCUUGCGG |  |  | 9.45 | 11.2 | 
9 | UUAUAAGUACCGGUCCUCAGAUCCUCAUGACGAGGACCGGUACGGCCGCCACUCGAAACAUGAGGAUCACCCAUGUAAUAAUACU |  |  | 26.4 | 20.2 | 
10 | AUAACGAGUGGUGGAUAAUCCUCAUGUAAACGAGGACCGGUACGGCCGCCACUCGAUAACAUGAGGAUCACCCAUGUAAUAAUAA |  |  | 13.2 | 10.3 | 
11 | AGAGCAUUGACGGCCGCCACUCAUGUCACAUGAGGAUCACCCAUGUGAUGGGUGAUAGCCCGGUCGAGGACCGGGUCAAUGCUCA | 17.2 | 18 |  |  | 
12 | AGCAACAAGUCGGCCGCCACUCAUUUAACAUGAGGAUCACCCAUGUGAAUAACAUGGUUGUAAUAGAGGACCGGGACAGUUGCAU | 119 | 574 |  |  | 
13 | GGGUACAUCGCGGCCGCCACUUAUGUAAAUACAUGAGGAUCACCCAUGUCGAUGGAGACAUCGGAAAGGACCGGGUGAUGUACCG | 198 | 47.5 |  |  | 
14 | AAAUAAUAUUAAUUAAUUAUAUUAUUCUGACGAGGACCGGUACGGCCGCCACUCGGCCCAUGGUACAUGAGGAUCACCCAUGUCU | 17.6 | 13.6 |  |  | 
15 | AUUCAUGGAAACAUGACAUAGGGAUCUAUCCGAGGACCGGUACGGCCGCCACUCGCGUGGAGGCACAUGAGGAUCACCCAUGUUA | 278 | 432 |  |  | 
16 | ACACCAUACAUGAGGAUCACCCAUGUUACACGAGGACCGGUACGGCCGCCACUCGAAUUCAGGAAACCUCGGAUAAUAUUGUGAA | 25.9 | 33.2 |  |  | 
17 | UAAUCCGGUCCUCGAUAGGUGAUCCUCUAACGAGGACCGGUACGGCCGCCACUCGAUAACAUGAGGAUCACCCAUGUAAUAAUAA |  |  | 44 | 33.8 | 
18 | ACAUGAGGAUCACCCAUGUGCAUGAUGAUCCGAGGACCGGUACGGCCGCCACUCGUCAUGAUGAUCUUUCAUGUUUGUCGCGCGC | 329 | 429 |  |  | 
19 | AGAUGAGUCACGGCCGCCACUCACUACAGGUUCACCCUUGGUUAACAUGAGGAUCACCCAUGUGGGAGGACCGGGUGAUGAGCAU |  |  | 19.9 | 25.1 | 
20 | AUUAAGGAUAUGUAGACGGCGGAGAAGAGACGAGGACCGGUACGGCCGCCACUCGUGUUAGUUAACAUGAGGAUCACCCAUGUAA | 49.7 | 22 |  |  | 
21 | GGCGCUGCGUCGGCCGCCACUAGUGGGUAAUGGGUGUACAUGAGGAUCACCCAUGUAUUUUGGCCUAGGACCGGGACGUGGCGCC |  |  | 453 | 503 | 
22 | UGUAUUGGAAACAGUACUAGUGAUCCGGUCCGAGGACCGGUACGGCCGCCACUCGAAAUUAAUAAACAUGAGGAUCACCCAUGUA |  |  | 14.8 | 34.2 | 
23 | CAUCCUAGUACAUGAGGAUCACCCAUGUAUCGAGGACCGGUACGGCCGCCACUCGAAUGGCGGAUCGUUAAUCCUCUAGGAUGGA |  |  | 10 | 13.5 | 
24 | AUUCAUGGAAACAUGACAUAGGGAUCCGGUCGAGGACCGGUACGGCCGCCACUCGUUUGGAGGCACAUGAGGAUCACCCAUGUUA | 82 | 67.5 |  |  | 
25 | AAGACCAGGAGGUGAUCCUAACUGGUCCAACGAGGACCGGUACGGCCGCCACUCGAAUAAACAUGAGGAUCACCCAUGUAAUAAU | 98.1 | 225 |  |  | 
26 | GGCACAUAGUCGGCCGCCACUAGUGGGAAAUGGGAGAACAUGAGGAUCACCCAUGUAUUAUAGCCUAGGACCGGGACUAUGUGCC |  |  | 74.8 | 105 | 

Row | Sequence | apparent Kd [1, 3] [nM] | apparent Kd [1, 4] [nM] | apparent Kd [1, 5] [nM] | apparent Kd [1, 6] [nM] | further results
27 | CUAAAUAUAUCGGCCGCCACUUACUCAUGAGGUAACAACAUGAGGAUCACCCAUGUUUGAGGAUCAAGGACCGGGAUAUAUUUAG | 27.8 | 19 |  |  | 
28 | GGAUAGGACACGGCCGCCACUGCGCUAGGAUACUAGAACAUUUCCUCACAUGAGGAUCACCCAUGUAGGACCGGGUGUCCUAUCG |  |  | 49.6 | 152 | 
29 | UCGUUUUAGUCGGCCGCCACUGUGAGCAUGGUUAACAUGAGGAUCACCCAUGUCCCGUACUAUAACAGGACCGGGACGUAGUUGC | 93 | 22.8 |  |  | 
30 | CUGUACAUCUCGGCCGCCACUGCUGACAUGGGAGUCACCCAUGUCCACAUGAGGAUCACCCAUGUCAGGACCGGGAGGUGUGCAG | 49.8 | 255 |  |  | 
31 | AUACAUGAGGAUCACCCAUGUGAUGGCCGGCGAGGACCGGUACGGCCGCCACUCGUGAUCCGUCCUGAGAGCAAAGCCCUCAGCA | 124 | 171 |  |  | 
32 | AUGGACGACGAUCUGGGAAAACCAGAUCGACGAGGACCGGUACGGCCGCCACUCGUGUUUAUUUAACAUGAGGAUCACCCAUGUA | 45.9 | 17.6 |  |  | 
33 | GAUCGAAAUAACGUCUAGGAAAACUAGACGCGAGGACCGGUACGGCCGCCACUCGGGUGGCACAUGAGGAUCACCCAUGUAGAUC |  |  | 78.7 | 105 | 
34 | UGUCAGCGAAAGUUGACAUGUCUUACCGGUCGAGGACCGGUACGGCCGCCACUCGAUCUCUCGCACAUGAGGAUCACCCAUGUCG | 12.7 | 11.2 |  |  | 
35 | GGUUACUCUACGGCCGCCACUGUUAAAUAAUAAACCUGUACAUAAACAUGAGGAUCACCCAUGUACAGGACCGGGUAGUGUAACC | 32.1 | 16.1 |  |  | 
36 | CUCAUCCACGCGGCCGCCACUAUAUUGUGGUGCGUAUGUGUCGUAAUACAUGAGGAUCACCCAUGUAGGACCGGGCGUGGAUGAG |  |  | 10.8 | 20.4 | 
37 | GGCCAUGGAAACAUGGCGGCGGCGUAUGCGCGAGGACCGGUACGGCCGCCACUCGGGCGACAUGAGGAUCACCCAUGUUCCUCAU |  |  | 182 | 478 | 
38 | GGUUACUCUACGGCCGCCACUGAUUAUUUAUAAUCCUGUACAUAAACAUGAGGAUCACCCAUGUACAGGACCGGGUAGUGUAACC | 33.8 | 29.4 |  |  | 
39 | AUUGUGAAGUCGGCCGCCACUGCAUAGUUUAACCUCUUUUAACAUGAGGAUCACCCAUGUAAUGACAGGACCGGGACAAUAGUAA | 51.5 | 59.9 |  |  | 
40 | UUCUACGACGAUCUGGGAAAACCAGAUCGACGAGGACCGGUACGGCCGCCACUCGUGUUUCUUUAACAUGAGGAUCACCCAUGUA | 20.5 | 14.5 |  |  | 
41 | AGCCGGAUUACGGCCGCCACUGUAGACGUGACGAAAGUCGCGUCAACAUGAGGAUCACCCAUGUACAGGACCGGGUGGUCGGGCG | 161 | 27.5 |  |  | 
42 | UGUAACAUGAGGAUCACCCAUGUGAGUGAUACCAGAUUAGUAUUAGUCCCUUGGCAGCACGUUGGGCGAGUGUAUAGUCUAUGCG |  |  |  |  | apparent Kd [2, 7]: 147 nM; apparent Kd [2, 8]: 113 nM
43 | ACGAACGAUAGUGAUACCAGACGUACAUGAGGAUCACCCAUGUUGUAAACAUGGUUAAUAGUCCCUUGGCAGCACGAUAAGUUCG |  |  |  |  | apparent Kd [2, 9]: 575 nM; apparent Kd [2, 10]: 499 nM
44 | ACGACGCAUAGUGAUACCAGUAGAACAUGAGGAUCACCCAUGUCUGUGACGCACCACCUCUGCCCUUGGCAGCACUAUGCGUCAG |  |  |  |  | apparent Kd [2, 7]: 22.7 nM; apparent Kd [2, 8]: 22.9 nM
45 | UUAAGAGGCUAUCAAAUUUGAUUUUGUGAUACCAGAAUAAUUUUAUUCCCUUGGCAGCAUGACAUGAGGAUCACCCAUGUGUCUU |  |  |  |  | apparent Kd [2, 7]: 35.4 nM; apparent Kd [2, 8]: 30.2 nM
46 | AGUACUCGAACGGAUACCAGCCGGACAUGAGGAUCACCCAUGUCCUACCAUGUUUCGGUUGGCCCUUGGCAGCCGUUCGUGUACA |  |  |  |  | apparent Kd [2, 7]: 425 nM; apparent Kd [2, 8]: 30.4 nM
47 | AAUAAGUACUUUGAUACCAGCCUGCCAUCAUGCUAAUUUACAUGAGGAUCACCCAUGUUAGGCCCUUGGCAGCAAAGUGCAAUAA |  |  |  |  | apparent Kd [2, 9]: 12.5 nM; apparent Kd [2, 10]: 25.6 nM
48 | AGACAUGAGGAUCACCCAUGUAGUACGGAUACCAGAUCCAGAUGCGUCCCUUGGCAGCUGUAGUACAGCGUUACAUCGCUCGUAG |  |  |  |  | apparent Kd [2, 9]: 20.8 nM; apparent Kd [2, 10]: 32.1 nM
49 | ACAUGAACAUGAGGAUCACCCAUGUGGGAUACCAGCGUGUAUGAGCGCCCUUGGCAGCUCAUGACAUGAGGAUCACCCAUGUUGG |  |  |  |  | apparent Kd [2, 9]: 262 nM; apparent Kd [2, 10]: 453 nM
50 | AGUGUUAUAACUGAUACCAGACCUUUGCUUAUACAUGAGGAUCACCCAUGUAAAAUGGCGGUCCCUUGGCAGCAGAGAAUACGCA |  |  |  |  | apparent Kd [2, 7]: 68 nM; apparent Kd [2, 8]: 13.2 nM
51 | UUACAUGAGGAUCACCCAUGUCAUAACGAUACCAGAUAGUUAAUGAUCCCUUGGCAGCGUAAUACCUAGACAUUUAAGUCAUAGG |  |  |  |  | apparent Kd [2, 7]: 56.2 nM; apparent Kd [2, 8]: 19.6 nM
52 | UCGUCCUCCGCAAGGAGGAGGAGUUGCGAUACCAGCACGGUAACGUGCCCUUGGCAGCGCACAUGAGGAUCACCCAUGUGGUGUU |  |  |  |  | apparent Kd [2, 9]: 214 nM; apparent Kd [2, 10]: 489 nM
